{
  "source": "paper PMC9653025",
  "about": "(Drug Design, Development and Therapy, 2022)",
  "key": {"COX-1/COX-2": {"system": "COX-1/COX-2", "conditions": "cited from earlier work"}, "[1]": {"assay_type": "in vivo, healthy Chinese subjects", "conditions": "single oral 100 mg imrecoxib, plasma", "in_short": "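Open-label parallel Phase I study in healthy Chinese adults aged 18–85 y, BMI 19–28 kg/m2, 1:1 sex. Single 100 mg tablet of test compound taken orally with 240 mL water after a 4 h fast. EDTA blood drawn predose and 0.5–72 h after dosing; plasma stored at −70°C. Parent compound plus hydroxyl and carboxyl metabolites measured by LC-MS/MS (C18, MRM, acetonitrile precipitation, internal standard). Non-compartmental analysis; group geometric mean ratios with 90% CI.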"}, "Safety and tolerability": {"test": "Safety and tolerability", "assay_type": "in vivo, healthy Chinese subjects", "in_short": "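Single 100 mg oral tablet given after fasting; subjects kept in a supervised Phase I ward until 72 h post-dose. Tolerability tracked through adverse-event monitoring, physical examinations, haematology, blood biochemistry, urinalysis and 12-lead ECG; clinical laboratory tests run in a CAP-accredited hospital laboratory. Elderly and non-elderly groups assessed in parallel.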"}, "[2]": {"conditions": "healthy subjects, single oral dose 30, 60, 90 and 200mg imrecoxib; cited from earlier work"}, "[3]": {"conditions": "Elderly Group (N=9), single oral 100 mg imrecoxib"}, "[4]": {"conditions": "Elderly Group (N=9), single oral 100 mg imrecoxib, subjects (%)"}, "[5]": {"conditions": "Non-Elderly Group (N=10), single oral 100 mg imrecoxib"}, "[6]": {"conditions": "Non-Elderly Group (N=10), single oral 100 mg imrecoxib, subjects (%)"}},
  "note": "Read-outs that look alike come from different tables or passages of the source.",
  "data": [
    {"molecule": "CS(=O)(=O)c1ccc(C2=C(c3ccccc3)C(=O)OC2)cc1", "note": "[rofecoxib]", "values": [
      {"measurement": "IC50COX-1/IC50COX-2 value", "setting": "COX-1/COX-2", "value": "above 213"}
    ]},
    {"molecule": "CCCN1CC(c2ccc(S(C)(=O)=O)cc2)=C(c2ccc(C)cc2)C1=O", "note": "[M0, imrecoxib]", "values": [
      {"measurement": "Geometric Mean AUC0-∞", "setting": "[1]; Group A (N=10), non-elderly", "value": 148, "unit": "h*ng/m"},
      {"measurement": "Geometric Mean AUC0-∞", "setting": "[1]; Group B (N=9), elderly", "value": 193, "unit": "h*ng/m"},
      {"measurement": "Geometric Mean Ratio B/A of AUC0-t", "setting": "[1]; elderly (B) / non-elderly (A)", "value": 134, "unit": "%"},
      {"measurement": "Geometric Mean Ratio B/A of AUC0-∞", "setting": "[1]; elderly (B) / non-elderly (A)", "value": 130, "unit": "%"},
      {"measurement": "Geometric Mean Ratio B/A of Cmax", "setting": "[1]; elderly (B) / non-elderly (A)", "value": 139, "unit": "%"},
      {"measurement": "All adverse events, Severity Grade I", "setting": "Safety and tolerability; [3]", "value": 2},
      {"measurement": "Aspartate transaminase increased, Severity Grade I", "setting": "Safety and tolerability; [3]", "value": 1},
      {"measurement": "Aspartate transaminase increased, Severity Grade II", "setting": "Safety and tolerability; [3]", "value": 0},
      {"measurement": "Aspartate transaminase increased, Severity Grade III", "setting": "Safety and tolerability; [3]", "value": 0},
      {"measurement": "Blood bilirubin increased, Severity Grade I", "setting": "Safety and tolerability; [3]", "value": 1},
      {"measurement": "Blood bilirubin increased, Severity Grade II", "setting": "Safety and tolerability; [3]", "value": 0},
      {"measurement": "Blood bilirubin increased, Severity Grade III", "setting": "Safety and tolerability; [3]", "value": 0},
      {"measurement": "Blood glucose increased, Severity Grade I", "setting": "Safety and tolerability; [3]", "value": 0},
      {"measurement": "Blood glucose increased, Severity Grade II", "setting": "Safety and tolerability; [3]", "value": 0},
      {"measurement": "Blood glucose increased, Severity Grade III", "setting": "Safety and tolerability; [3]", "value": 0},
      {"measurement": "White blood cell increased, Severity Grade I", "setting": "Safety and tolerability; [3]", "value": 0},
      {"measurement": "White blood cell increased, Severity Grade II", "setting": "Safety and tolerability; [3]", "value": 0},
      {"measurement": "White blood cell increased, Severity Grade III", "setting": "Safety and tolerability; [3]", "value": 0},
      {"measurement": "Acute upper respiratory infection, Incidence (%)", "setting": "Safety and tolerability; [4]", "value": "0(0.0%)"},
      {"measurement": "All adverse events, Incidence (%)", "setting": "Safety and tolerability; [4]", "value": "2(22.2%)"},
      {"measurement": "Aspartate transaminase increased, Incidence (%)", "setting": "Safety and tolerability; [4]", "value": "1(11.1%)"},
      {"measurement": "Blood bilirubin increased, Incidence (%)", "setting": "Safety and tolerability; [4]", "value": "1(11.1%)"},
      {"measurement": "Blood glucose increased, Incidence (%)", "setting": "Safety and tolerability; [4]", "value": "0(0.0%)"},
      {"measurement": "Fibrinogen decreased, Incidence (%)", "setting": "Safety and tolerability; [4]", "value": "0(0.0%)"},
      {"measurement": "White blood cell increased, Incidence (%)", "setting": "Safety and tolerability; [4]", "value": "0(0.0%)"},
      {"measurement": "All adverse events, Severity Grade I", "setting": "Safety and tolerability; [5]", "value": 2},
      {"measurement": "Aspartate transaminase increased, Severity Grade I", "setting": "Safety and tolerability; [5]", "value": 0},
      {"measurement": "Aspartate transaminase increased, Severity Grade II", "setting": "Safety and tolerability; [5]", "value": 0},
      {"measurement": "Aspartate transaminase increased, Severity Grade III", "setting": "Safety and tolerability; [5]", "value": 0},
      {"measurement": "Blood bilirubin increased, Severity Grade I", "setting": "Safety and tolerability; [5]", "value": 0},
      {"measurement": "Blood bilirubin increased, Severity Grade II", "setting": "Safety and tolerability; [5]", "value": 0},
      {"measurement": "Blood bilirubin increased, Severity Grade III", "setting": "Safety and tolerability; [5]", "value": 0},
      {"measurement": "Blood glucose increased, Severity Grade I", "setting": "Safety and tolerability; [5]", "value": 1},
      {"measurement": "Blood glucose increased, Severity Grade II", "setting": "Safety and tolerability; [5]", "value": 0},
      {"measurement": "Blood glucose increased, Severity Grade III", "setting": "Safety and tolerability; [5]", "value": 0},
      {"measurement": "Fibrinogen decreased, Severity Grade I", "setting": "Safety and tolerability; [5]", "value": 1},
      {"measurement": "White blood cell increased, Severity Grade I", "setting": "Safety and tolerability; [5]", "value": 1},
      {"measurement": "White blood cell increased, Severity Grade II", "setting": "Safety and tolerability; [5]", "value": 0},
      {"measurement": "White blood cell increased, Severity Grade III", "setting": "Safety and tolerability; [5]", "value": 0},
      {"measurement": "Aspartate transaminase increased, Incidence (%)", "setting": "Safety and tolerability; [6]", "value": "0(0.0%)"},
      {"measurement": "Blood bilirubin increased, Incidence (%)", "setting": "Safety and tolerability; [6]", "value": "0(0.0%)"},
      {"measurement": "Severity of all the AEs", "setting": "Safety and tolerability; both groups, recovered without any medical intervention", "value": "mild"},
      {"measurement": "Gastrointestinal, cardiovascular or renal side effects observed", "setting": "Safety and tolerability; both groups, single oral 100 mg imrecoxib", "value": "No concomitant gastrointestinal, cardiovascular or renal side effects"},
      {"measurement": "AEs considered to be ADRs", "setting": "Safety and tolerability; elderly group", "value": "Increased aspartate transaminase and blood bilirubin"},
      {"measurement": "Tolerability", "setting": "Safety and tolerability; non-elderly and elderly healthy subjects, oral", "value": "well tolerated"},
      {"measurement": "AEs regarded as adverse drug reaction (ADR)", "setting": "Safety and tolerability; non-elderly group", "value": "increased blood glucose"},
      {"measurement": "IC50COX-1/IC50COX-2 value", "setting": "COX-1/COX-2", "value": 6.39},
      {"measurement": "IC50COX-1/IC50COX-2 value relative to celecoxib", "setting": "COX-1/COX-2", "value": 77, "unit": "%"},
      {"measurement": "Dose dependence of pharmacokinetics", "setting": "[2]", "value": "linear dynamic characteristics"},
      {"measurement": "Tmax", "setting": "[2]", "value": "about 2 hours"}
    ]}
  ]
}
